Activity calls are given as the source filed them. The calls are words filed in the database; no cut-off is given here.

Chain of P-gp (ABCB1) (P08183 whole entry): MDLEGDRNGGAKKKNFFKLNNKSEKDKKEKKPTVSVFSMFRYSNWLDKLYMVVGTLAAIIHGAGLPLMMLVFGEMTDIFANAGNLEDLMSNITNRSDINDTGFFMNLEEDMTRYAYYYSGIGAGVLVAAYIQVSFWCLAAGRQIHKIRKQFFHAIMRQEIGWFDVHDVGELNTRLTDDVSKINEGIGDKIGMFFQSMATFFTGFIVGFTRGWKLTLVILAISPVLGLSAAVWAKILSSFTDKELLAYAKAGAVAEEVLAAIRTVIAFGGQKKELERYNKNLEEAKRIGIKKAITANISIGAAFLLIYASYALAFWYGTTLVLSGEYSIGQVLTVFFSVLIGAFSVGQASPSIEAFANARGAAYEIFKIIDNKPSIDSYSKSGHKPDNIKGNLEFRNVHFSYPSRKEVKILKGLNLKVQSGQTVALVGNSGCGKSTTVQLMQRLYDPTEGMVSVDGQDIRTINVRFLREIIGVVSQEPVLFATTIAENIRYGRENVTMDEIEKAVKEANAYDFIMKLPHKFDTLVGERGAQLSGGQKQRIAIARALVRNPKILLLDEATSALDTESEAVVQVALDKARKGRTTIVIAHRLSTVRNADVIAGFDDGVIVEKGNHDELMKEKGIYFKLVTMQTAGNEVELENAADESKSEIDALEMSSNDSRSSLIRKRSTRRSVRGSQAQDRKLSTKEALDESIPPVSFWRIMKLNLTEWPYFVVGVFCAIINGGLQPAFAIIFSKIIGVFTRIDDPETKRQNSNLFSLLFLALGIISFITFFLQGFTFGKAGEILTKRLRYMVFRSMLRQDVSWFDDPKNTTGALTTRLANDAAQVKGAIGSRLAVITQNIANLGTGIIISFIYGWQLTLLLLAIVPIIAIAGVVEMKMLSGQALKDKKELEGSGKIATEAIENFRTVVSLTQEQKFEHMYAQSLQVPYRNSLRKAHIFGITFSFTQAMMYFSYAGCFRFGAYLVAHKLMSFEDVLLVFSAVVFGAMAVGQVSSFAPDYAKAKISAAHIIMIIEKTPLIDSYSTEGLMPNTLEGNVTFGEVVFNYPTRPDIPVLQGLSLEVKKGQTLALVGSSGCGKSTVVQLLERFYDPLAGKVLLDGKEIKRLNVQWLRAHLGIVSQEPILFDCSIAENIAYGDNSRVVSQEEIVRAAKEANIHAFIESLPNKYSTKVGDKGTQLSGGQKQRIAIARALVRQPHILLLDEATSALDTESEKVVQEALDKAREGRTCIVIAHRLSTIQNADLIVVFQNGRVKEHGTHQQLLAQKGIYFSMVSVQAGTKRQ

Test system in the first data set: not listed separately
Kind of data set: Cytotoxicity against human HBL100 cells by MTT assay. Type of data set: cell-based. The following applies: HBL-100. The method in brief:
(§1)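 Cells plated 24 h, then exposed 72 h to compound at 1-300 µM. Compound was diluted from a fresh DMSO stock (20 mM for A549, HT29, T47D; 10 mM for TS/A, HBL-100) into 5%-serum medium, with at most 0.5% or 1% v/v DMSO respectively. Growth media: DMEM (A549, HT29, T47D), McCoy's 5A (HBL-100). MTT (5 mg/mL in PBS, 2.5 µL/100 µL medium) was added for 2 h at 37 °C; formazan dissolved in DMSO and read at OD 570 nm.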
For the compound `O=C(Cn1cnc2ccccc21)N1c2ccccc2Oc2ccccc21` [PHENOXBENZIMID], the IC50 (usually the concentration needed to halve the response being measured) was above 100 µM.
Same read-out and setting: the figure for `c1ccc2c(-n3ccnc3)c3ccccc3cc2c1` is 221 µM; for `O=C(CCl)N1c2ccccc2Oc2ccccc21` it is 29 µM; for `O=C(Cn1ccnc1)N1c2ccccc2Oc2ccccc21` [PHENOXIMID] it is 23 µM.

A further data set deals with HT-29. The data set is described as follows: Cytotoxicity against human HT29 cells by MTT assay.
Settings: not given
Type of data set: cell-based. The method in brief: as §1
The compound `O=C(Cn1cnc2ccccc21)N1c2ccccc2Oc2ccccc21` [PHENOXBENZIMID] displayed an IC50 of 33 µM.
Same read-out and setting: the same measure for `c1ccc2c(-n3ccnc3)c3ccccc3cc2c1`: 45 µM.
On the same count and under the same terms, the same measure for `O=C(CCl)N1c2ccccc2Oc2ccccc21`: 11 µM; for `O=C(Cn1ccnc1)N1c2ccccc2Oc2ccccc21` [PHENOXIMID]: 17 µM.

The next data set has as its system A549. The data set is described as follows: Drug accumulation in human A549 cells after 1 hrs. Type of data set: functional, cell-based.
Settings: not given
The method in brief: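 A549 cells grown on slides were exposed to 100 µM compound for 0.5-4 h, PBS-washed, fixed 5 min in 4% buffered paraformaldehyde, and imaged by fluorescence microscopy under 365 nm irradiation with a 1 s exposure.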
Regarding `c1ccc2c(-n3ccnc3)c3ccccc3cc2c1`, the outcome was Active.

In a further data set the test system is T47D. Kind of data set: Cytotoxicity against human T47D cells by MTT assay. Type of data set: cell-based.
Settings: not given
The essentials:
as §1
In general terms: Tetrazolium dyes change colour on reduction, which living cells bring about.
With `O=C(Cn1cnc2ccccc21)N1c2ccccc2Oc2ccccc21` [PHENOXBENZIMID], the IC50 amounted to 91 µM.
The compound `c1ccc2c(-n3ccnc3)c3ccccc3cc2c1` showed an IC50 of 34 µM.
Still for that read-out and setting: the same measure for `O=C(CCl)N1c2ccccc2Oc2ccccc21`: 7 µM; for `O=C(Cn1ccnc1)N1c2ccccc2Oc2ccccc21` [PHENOXIMID]: 95 µM.

The test system of a further data set is A549. Kind of data set: Inhibition of P-gp in A549 cells assessed as drug concentration required to double baseline fluorescence level by calcein-AM uptake assay. It counts as cell-based. The following applies: Homo sapiens. The method in brief:
(§2)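 A549 Pgp activity: cells washed in Hanks salt solution with 10 mM HEPES, preincubated 30 min in that buffer, then 15 min with compound. Calcein-AM (1 µM final) added for a further 60 min; uptake stopped on ice, cells washed cold and lysed 15 min in 1% Triton X-100/PBS. Calcein fluorescence read at ex 485/em 530 nm; reported as F2.0 (concentration doubling baseline fluorescence) or inhibition at 80 µM relative to verapamil.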
As to `O=C(Cn1cnc2ccccc21)N1c2ccccc2Oc2ccccc21` [PHENOXBENZIMID], the Activity is 23 µM.
The same measure, in the same setting: the same measure for `COc1ccc(CCN(C)CCCC(C#N)(c2ccc(OC)c(OC)c2)C(C)C)cc1OC` (stereo not drawn): 7 µM; for `c1ccc2c(-n3ccnc3)c3ccccc3cc2c1`: above 100 µM; for `O=C(Cn1ccnc1)N1c2ccccc2Oc2ccccc21` [PHENOXIMID]: above 100 µM.

A further data set addresses P-gp (ABCB1) (Homo sapiens, UniProt P08183). The data set is described as follows: Inhibition of P-gp in A549 cells at 80 uM by calcein-AM uptake assay relative to verapamil. As to conditions: probe calcein-AM. Type of data set: cell-based. The essentials:
as §2
With `O=C(Cn1cnc2ccccc21)N1c2ccccc2Oc2ccccc21` [PHENOXBENZIMID], the inhibition (as a rule, the relative decrease from the control value, in per cent) at 80 µM was 65%.
On the same count and under the same terms, the same measure for `c1ccc2c(-n3ccnc3)c3ccccc3cc2c1`: 18%; for `O=C(Cn1ccnc1)N1c2ccccc2Oc2ccccc21` [PHENOXIMID]: 24%.

A further data set deals with A549. Kind of data set: Cytotoxicity against human A549 cells by MTT assay. It counts as cell-based.
Settings: not given
The method in brief: as §1
Take `O=C(Cn1cnc2ccccc21)N1c2ccccc2Oc2ccccc21` [PHENOXBENZIMID]: the midpoint of inhibition, the IC50, lay at 75 µM.
On the same count and under the same terms, the figure for `c1ccc2c(-n3ccnc3)c3ccccc3cc2c1` is 75 µM.
On the same count and under the same terms, the same measure for `O=C(CCl)N1c2ccccc2Oc2ccccc21`: above 100 µM; for `O=C(Cn1ccnc1)N1c2ccccc2Oc2ccccc21` [PHENOXIMID]: above 100 µM.

The subject of a further data set is TS/A. The data set is described as follows: Cytotoxicity against […] TS/A cells by MTT assay. As to conditions: Mus musculus. It counts as cell-based. The method in brief: as §1
Regarding `O=C(Cn1cnc2ccccc21)N1c2ccccc2Oc2ccccc21` [PHENOXBENZIMID], the IC50 amounted to 51 µM.
Same read-out and setting: the figure for `c1ccc2c(-n3ccnc3)c3ccccc3cc2c1` is 101 µM; for `O=C(CCl)N1c2ccccc2Oc2ccccc21` it is 40 µM; for `O=C(Cn1ccnc1)N1c2ccccc2Oc2ccccc21` [PHENOXIMID] it is 30 µM.

Source of the values: ChEMBL document CHEMBL1147153, “Development of ruthenium antitumor drugs that overcome multidrug resistance mechanisms” (J Med Chem, 2007).
